Experimental data of several laboratories.
Matrix: plasma

CCCCCCCCCC(=O)N[C@@H](Cc1c[nH]c2ccccc12)C(=O)N[C@H](CC(N)=O)C(=O)N[C@@H](CC(=O)O)C(=O)N[C@@H]1C(=O)NCC(=O)N[C@@H](CCCN)C(=O)N[C@@H](CC(=O)O)C(=O)N[C@H](C)C(=O)N[C@@H](CC(=O)O)C(=O)NCC(=O)N[C@H](CO)C(=O)N[C@@H]([C@H](C)CC(=O)O)C(=O)N[C@@H](CC(=O)c2ccccc2N)C(=O)O[C@@H]1C
half-life (male Wistar rat; subcutaneous, 125 mg/kg, single dose): 2.6 h

C=CC(=O)N1CCC[C@@H](n2nc(-c3ccc(Oc4ccccc4)cc3)c3c(N)ncnc32)C1
half-life (male Wistar rat; oral, 40 mg/kg): 2.5 h

COCC(=O)N1CCC[C@H](C(=O)NCc2nc(-c3ccccc3)cs2)C1
half-life (male Sprague-Dawley rat; oral, 3 mg/kg): 3.9 h

Cc1cc(S(=O)(=O)NC2CC(N3CCN(CC4CCN(c5cccc6c5n(C)c(=O)n6C5CCC(=O)NC5=O)CC4)C4(CC4)C3)C2)ccc1Nc1ncc(C(F)(F)F)c(N2CCC[C@](C)(O)C2)n1 (some centres unmarked)
half-life (rat; intravenous, 2 mg/kg): 3.5 h

CC(=O)c1c(C)c2cnc(Nc3ccc(N4CCNCC4)cn3)nc2n(C2CCCC2)c1=O
half-life (male Sprague-Dawley rat; intravenous, 5 mg/kg): 2.1 h

COCC(=O)N1CCC[C@H](C(=O)NCc2nc(-c3ccc(C#N)cc3)cs2)C1
half-life (male Sprague-Dawley rat; intravenous, 1 mg/kg): 1.5 h

C[C@H]1CN(c2ccc(C3CCC(=O)NC3=O)cc2F)CCN1CC12CCC(NS(=O)(=O)c3ccc(Nc4ncc(C(F)(F)F)c(N5CCC[C@](C)(O)C5)n4)c(F)c3)(CC1)CO2 (some centres unmarked)
half-life (rat; intravenous, 2 mg/kg): 3.4 h

O=C1CCC(N2Cc3cc(C4CCN(Cc5ccccc5)CC4)ccc3C2=O)C(=O)N1 (centres unmarked)
half-life (male Sprague-Dawley rat; intravenous, 1 mg/kg): 4.29 h

C[C@H]1CN(CC2CCN(c3ccc(C4CCC(=O)NC4=O)cc3F)CC2)CC[C@H]1NS(=O)(=O)c1ccc(Nc2ncc(C(F)(F)F)c(N3CCC[C@](C)(O)C3)n2)c(F)c1 (some centres unmarked)
half-life (rat; intravenous, 2 mg/kg): 4.6 h

[2H]c1cc(C)c(NC(=O)c2cnc(Nc3cc(N4CCCCC4)nc(C)n3)s2)c(Cl)c1
half-life (male Sprague-Dawley rat; intravenous, 1 mg/kg): 1.7 h

Cc1cc(S(=O)(=O)NC2CC(N3CCN(CC4CCN(c5ccc(NC6CCC(=O)NC6=O)cc5C)CC4)CC3)C2)ccc1Nc1ncc(C(F)(F)F)c(N2CCC[C@](C)(O)C2)n1 (some centres unmarked)
half-life (rat; intravenous, 2 mg/kg): 5.3 h

C[C@H]1Oc2cc(cnc2N)-c2c(nn(C)c2C#N)CN(C)C(=O)c2ccc(F)cc21
half-life (male Sprague-Dawley rat; oral, 50 mg/kg, single dose): 17.6 h

CCCc1nc2c(C)cc(-c3nc4ccccc4n3C)cc2n1Cc1ccc(-c2ccccc2C(=O)O)cc1
half-life (male Sprague-Dawley rat; oral, 8 mg/kg, single dose): 6.84 h

COc1cc(C2C3=C(COC3=O)N(CCO)c3cc4c(cc32)CCC4)cc(OC)c1OC (centres unmarked)
half-life (female Sprague-Dawley rat; intraperitoneal, 50 mg/kg): 8.61 h
